Data on five compounds can be found in article PMC3132207 (Journal of medicinal chemistry, 2011).

In data set [1] the target is butyrylcholinesterase purified from human blood serum (Homo sapiens, UniProt P06276). The data set can be described thus: In vitro hydrolysis by serum cholinesterase. The class given is in vitro ADME. As to conditions: even after 24 h incubations.
For data set [2], the target named is chymotrypsin (Bos taurus, UniProt P00766). In words: In vitro hydrolysis by chymotrypsin. The format is in vitro ADME. As to conditions: 50 µM compound, 37 °C. The essentials:
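Hydrolysis was followed by diode-array UV absorbance at the product peak wavelength, starting on compound addition. Runs were in triplicate. Enzyme activity was confirmed separately with 90 µM 4-nitrophenyl acetate in 0.1 M HEPES, pH 6.5, 37 °C, read at 404 nm for 10 min.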

Data set [3] has as its target proteinase K (Parengyodontium album, UniProt P06873). The data set can be described thus: In vitro hydrolysis by proteinase K. The format is in vitro ADME, Engyodontium album. As to conditions: 50 µM compound, 37 °C.
In data set [4] the target is heteromeric rod CNG channels consisting of CNGA1 and CNGB1 subunits (Bos taurus, UniProt Q00194+Q28181). The format is cell-based. As to conditions: 20 µM blocker, Vm = +50 mV.

Molecules are shown by their SMILES.

proteinase K, sequence (P06873 106-384): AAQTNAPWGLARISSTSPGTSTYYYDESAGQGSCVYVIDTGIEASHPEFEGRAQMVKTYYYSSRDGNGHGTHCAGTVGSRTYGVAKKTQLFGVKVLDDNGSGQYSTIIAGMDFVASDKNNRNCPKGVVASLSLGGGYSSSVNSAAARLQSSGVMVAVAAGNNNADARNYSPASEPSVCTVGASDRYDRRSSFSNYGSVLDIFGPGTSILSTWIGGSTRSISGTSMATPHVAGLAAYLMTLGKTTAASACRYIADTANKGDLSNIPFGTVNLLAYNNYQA
butyrylcholinesterase purified from human blood serum, sequence (P06276 29-602): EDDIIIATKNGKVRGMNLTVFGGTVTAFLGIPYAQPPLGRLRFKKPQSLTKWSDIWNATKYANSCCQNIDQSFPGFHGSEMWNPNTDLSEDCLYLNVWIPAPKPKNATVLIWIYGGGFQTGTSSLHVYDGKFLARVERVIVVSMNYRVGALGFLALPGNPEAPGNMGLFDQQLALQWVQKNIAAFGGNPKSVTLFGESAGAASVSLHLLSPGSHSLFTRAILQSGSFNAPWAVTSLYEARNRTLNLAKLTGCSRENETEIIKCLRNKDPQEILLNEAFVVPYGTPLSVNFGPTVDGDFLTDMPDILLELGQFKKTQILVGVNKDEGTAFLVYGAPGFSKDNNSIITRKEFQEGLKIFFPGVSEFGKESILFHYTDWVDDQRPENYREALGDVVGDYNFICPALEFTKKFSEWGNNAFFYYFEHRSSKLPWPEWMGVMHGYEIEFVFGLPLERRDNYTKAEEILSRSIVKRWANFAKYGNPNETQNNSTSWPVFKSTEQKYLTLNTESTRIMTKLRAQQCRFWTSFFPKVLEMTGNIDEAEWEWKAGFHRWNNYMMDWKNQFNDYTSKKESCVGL
heteromeric rod CNG channels consisting of CNGA1 and CNGB1 subunits, sequence (Q00194 whole entry): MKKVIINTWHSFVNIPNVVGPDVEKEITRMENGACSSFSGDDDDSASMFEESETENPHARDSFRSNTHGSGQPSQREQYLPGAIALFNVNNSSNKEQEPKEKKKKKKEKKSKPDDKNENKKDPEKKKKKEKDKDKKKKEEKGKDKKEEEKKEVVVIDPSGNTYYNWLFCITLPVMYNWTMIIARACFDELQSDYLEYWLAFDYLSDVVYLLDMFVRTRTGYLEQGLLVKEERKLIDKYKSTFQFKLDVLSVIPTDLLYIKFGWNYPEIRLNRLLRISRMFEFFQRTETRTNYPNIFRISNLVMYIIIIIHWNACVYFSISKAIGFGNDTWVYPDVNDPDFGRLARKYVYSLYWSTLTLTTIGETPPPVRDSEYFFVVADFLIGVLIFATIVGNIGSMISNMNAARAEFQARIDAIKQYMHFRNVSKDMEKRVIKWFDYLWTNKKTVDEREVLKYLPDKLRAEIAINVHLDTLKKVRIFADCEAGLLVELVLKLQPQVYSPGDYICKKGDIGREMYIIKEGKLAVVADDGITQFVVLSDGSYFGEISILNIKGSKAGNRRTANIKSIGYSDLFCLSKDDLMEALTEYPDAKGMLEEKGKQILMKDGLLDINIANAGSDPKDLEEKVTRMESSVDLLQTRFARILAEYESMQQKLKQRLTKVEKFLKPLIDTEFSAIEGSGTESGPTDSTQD
heteromeric rod CNG channels consisting of CNGA1 and CNGB1 subunits, sequence (Q28181 whole entry): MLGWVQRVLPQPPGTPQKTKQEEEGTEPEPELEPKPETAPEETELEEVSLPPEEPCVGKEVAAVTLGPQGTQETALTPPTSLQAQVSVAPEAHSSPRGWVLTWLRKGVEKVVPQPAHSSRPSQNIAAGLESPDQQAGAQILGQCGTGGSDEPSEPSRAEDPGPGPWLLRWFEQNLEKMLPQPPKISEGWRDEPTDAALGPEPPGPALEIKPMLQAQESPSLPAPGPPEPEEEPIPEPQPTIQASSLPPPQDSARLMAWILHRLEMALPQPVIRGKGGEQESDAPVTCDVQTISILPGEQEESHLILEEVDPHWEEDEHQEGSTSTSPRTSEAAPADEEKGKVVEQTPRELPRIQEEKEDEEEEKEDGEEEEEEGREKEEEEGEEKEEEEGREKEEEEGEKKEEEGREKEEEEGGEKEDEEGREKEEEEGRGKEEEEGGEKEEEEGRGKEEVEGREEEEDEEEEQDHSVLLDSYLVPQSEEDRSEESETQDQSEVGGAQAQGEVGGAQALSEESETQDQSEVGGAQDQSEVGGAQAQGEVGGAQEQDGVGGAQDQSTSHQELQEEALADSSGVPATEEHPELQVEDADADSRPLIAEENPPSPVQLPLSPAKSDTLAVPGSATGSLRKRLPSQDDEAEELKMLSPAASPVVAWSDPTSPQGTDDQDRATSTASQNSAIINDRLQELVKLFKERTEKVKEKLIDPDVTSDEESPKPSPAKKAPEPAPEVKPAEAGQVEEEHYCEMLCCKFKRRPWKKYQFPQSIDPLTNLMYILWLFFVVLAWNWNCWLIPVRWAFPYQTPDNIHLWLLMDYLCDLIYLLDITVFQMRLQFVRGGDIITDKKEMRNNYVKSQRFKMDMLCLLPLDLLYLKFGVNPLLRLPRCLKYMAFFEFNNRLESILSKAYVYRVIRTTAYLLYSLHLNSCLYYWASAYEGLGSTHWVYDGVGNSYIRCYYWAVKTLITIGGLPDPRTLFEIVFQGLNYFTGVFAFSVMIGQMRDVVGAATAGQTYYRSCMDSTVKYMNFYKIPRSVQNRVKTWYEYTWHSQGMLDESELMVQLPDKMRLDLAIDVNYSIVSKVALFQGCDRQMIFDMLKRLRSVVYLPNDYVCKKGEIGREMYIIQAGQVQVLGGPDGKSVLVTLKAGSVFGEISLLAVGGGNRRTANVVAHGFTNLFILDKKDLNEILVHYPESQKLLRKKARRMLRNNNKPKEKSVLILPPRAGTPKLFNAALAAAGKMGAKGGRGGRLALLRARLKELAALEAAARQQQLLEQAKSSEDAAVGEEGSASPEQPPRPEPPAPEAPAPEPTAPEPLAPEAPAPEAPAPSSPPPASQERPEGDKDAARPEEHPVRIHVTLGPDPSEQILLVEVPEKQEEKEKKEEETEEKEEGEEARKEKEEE

With `CCCCNc1ccc(C(=S)NCCN(C)C)cc1` [Compound 8, 4-(Butylamino)-N-(2-(dimethylamino)ethyl)benzothioamide], the “hydrolysis product detection by butyrylcholinesterase” value in data set [1] is listed as “much too stable for our system to detect any hydrolysis product”. Moreover, the hydrolysis by chymotrypsin entry in data set [2] is reported as “completely resistant”. Besides, in data set [3], the “hydrolysis by proteinase K” value is on record as “completely resistant”.

As to `COc1ccc([C@H]2Sc3ccccc3N(CCN(C)C)C(=O)[C@H]2OC(C)=O)cc1` (relative stereo) [l-cis-diltiazem], in data set [4], the “block of 2 mM cGMP-induced currents” value stood at 74.2 ± 5.8%.

For the compound `CCCCNc1ccc(C(=O)NCCN(C)C)cc1` [Compound 6, 4-(Butylamino)-N-(2-(dimethylamino)ethyl)benzamide], the hydrolysis by chymotrypsin entry in data set [2] was “resistant”. For the same compound, the “hydrolysis by proteinase K” value in data set [3] was “resistant”.

On to `CCCCCCCCNc1ccc(C(=O)NCCN(C)C)cc1` [Compound 7, 4-(Octylamino)-N-(2-(dimethylamino)ethyl)benzamide], for which the hydrolysis by chymotrypsin entry in data set [2] was “resistant”. In data set [3], the “hydrolysis by proteinase K” value was “resistant”.

Turning to `CCCCCCCCNc1ccc(C(=S)NCCN(C)C)cc1` [Compound 9, 4-(Octylamino)-N-(2-(dimethylamino)ethyl)benzothioamide], in data set [1], the “hydrolysis product detection by butyrylcholinesterase” value is “much too stable for our system to detect any hydrolysis product”. Moreover, the hydrolysis by chymotrypsin result in data set [2] is “completely resistant”. The “hydrolysis by proteinase K” value in data set [3] is on record as “completely resistant”.
